In ChEMBL document CHEMBL4043285 (J Med Chem, 2018) one finds Activity, IC50 and inhibition data, which are given here for 18 compounds.

The test system of one series is Mus musculus. In words: Protection against TNF-induced hypothermia in TNF-induced SIRS C57BL/6J mouse model at 50 mg/kg administered via oral gavage treated 1.5 hrs prior to TNF challenge by thermometric analysis. The format is functional, organism-based. The method in brief: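 Mice were dosed orally by gavage at 50 mg/kg, 1.5 h before challenge with murine TNF (mTNF).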

The target of the next series is Aurora kinase B (Homo sapiens, UniProt Q96GD4). In words: Inhibition of human recombinant AurKB after 4 hrs by ADP-Glo assay. A general note: ADP-Glo turns the ADP formed in a reaction into a luminescent signal.
In the next series the target is T1, Aurora kinase A (Homo sapiens, UniProt O14965).
T1 sequence (O14965 whole entry): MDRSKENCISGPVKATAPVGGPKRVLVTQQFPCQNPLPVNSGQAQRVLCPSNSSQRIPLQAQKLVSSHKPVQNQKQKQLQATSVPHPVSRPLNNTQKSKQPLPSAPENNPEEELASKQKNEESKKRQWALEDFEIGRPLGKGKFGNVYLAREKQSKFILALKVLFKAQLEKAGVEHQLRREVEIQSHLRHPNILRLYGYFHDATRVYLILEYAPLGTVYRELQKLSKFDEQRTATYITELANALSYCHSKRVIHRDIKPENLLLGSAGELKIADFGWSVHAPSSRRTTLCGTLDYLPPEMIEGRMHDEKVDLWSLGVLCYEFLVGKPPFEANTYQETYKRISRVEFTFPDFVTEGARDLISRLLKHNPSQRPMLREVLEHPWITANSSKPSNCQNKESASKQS
Kind of series: Inhibition of human recombinant AurKA after 4 hrs by ADP-Glo assay.

Series [1] in a line: Inhibition of Aurk mouse L929sA cells transfected with human Fas assessed as increase in nuclear area after 24 hrs in presence of TNF by Hoechst 33342 staining-based microscopic assay. The method in brief: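 L929sAhFAS cells treated with compound; mean nuclear area is measured and fitted as a sigmoidal dose–response curve.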
Series [2] deals with Aurk (Aurora kinase). Kind of series: Inhibition of Aurk in mouse L929sA cells transfected with human Fas assessed as reduction in cell growth at 3 uM after 24 hrs in presence of TNF by Hoechst 33342 staining-based microscopic assay relative to control.
The test system of series [3] is Aurk (Aurora kinase). Kind of series: Inhibition of Aurk in mouse L929sA cells transfected with human Fas assessed as increase in nuclear area at 3 uM after 24 hrs in presence of TNF by Hoechst 33342 staining-based microscopic assay relative to control. The format is cell-based.
Series [4] in a line: Inhibition of Aurk mouse L929sA cells transfected with human Fas assessed as reduction in cell growth after 24 hrs in presence of TNF by Hoechst 33342 staining-based microscopic assay. Summed up: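 L929sAhFAS cells exposed to compound; total cell number is counted after 24 h. IC50 is fitted from a dose–response curve of cell growth.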
Series [5] deals with T2, Receptor-interacting serine/threonine-protein kinase 1 (Mus musculus) (UniProt Q60855).
T2 sequence (whole entry): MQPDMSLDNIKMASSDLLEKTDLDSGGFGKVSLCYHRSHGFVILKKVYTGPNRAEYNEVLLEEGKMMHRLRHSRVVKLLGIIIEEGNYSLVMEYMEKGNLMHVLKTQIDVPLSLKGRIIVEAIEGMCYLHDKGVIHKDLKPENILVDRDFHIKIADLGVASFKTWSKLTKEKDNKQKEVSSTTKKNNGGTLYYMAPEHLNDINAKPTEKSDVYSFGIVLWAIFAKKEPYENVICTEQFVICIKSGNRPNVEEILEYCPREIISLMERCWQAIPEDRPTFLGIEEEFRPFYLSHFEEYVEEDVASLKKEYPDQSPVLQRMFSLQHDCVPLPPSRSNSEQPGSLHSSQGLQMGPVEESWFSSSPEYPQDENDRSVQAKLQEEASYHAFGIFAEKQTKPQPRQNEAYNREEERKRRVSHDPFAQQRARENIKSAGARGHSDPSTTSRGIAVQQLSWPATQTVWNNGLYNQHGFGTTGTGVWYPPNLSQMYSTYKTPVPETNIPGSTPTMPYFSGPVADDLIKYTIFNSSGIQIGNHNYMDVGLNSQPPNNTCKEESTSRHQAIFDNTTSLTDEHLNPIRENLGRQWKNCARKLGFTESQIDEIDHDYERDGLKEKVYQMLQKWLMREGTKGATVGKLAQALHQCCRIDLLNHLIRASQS
In words: Inhibition of RIPK1 in mouse L929sA cells transfected with human Fas assessed as inhibition in TNF-induced necroptosis at 3 uM pretreated for 0.5 hrs followed by TNF and zVAD.fmk addition measured after 3 hrs by Hoechst 33342/propidium iodide staining-based assay relative to control. The format is cell-based.

Series [6] deals with T2, Receptor-interacting serine/threonine-protein kinase 1 (Mus musculus). Kind of series: Inhibition of RIPK1 in mouse L929sA cells transfected with human Fas assessed as inhibition in TNF-induced necroptosis at 3 uM pretreated for 24 hrs followed by TNF and zVAD.fmk addition measured after 3 hrs by Hoechst 33342/propidium iodide staining-based assay relative to control. It counts as cell-based.

Activity calls are given as the source filed them. The calls are words filed in the database; no cut-off is given here.

Chain of Aurora kinase B (Q96GD4 whole entry): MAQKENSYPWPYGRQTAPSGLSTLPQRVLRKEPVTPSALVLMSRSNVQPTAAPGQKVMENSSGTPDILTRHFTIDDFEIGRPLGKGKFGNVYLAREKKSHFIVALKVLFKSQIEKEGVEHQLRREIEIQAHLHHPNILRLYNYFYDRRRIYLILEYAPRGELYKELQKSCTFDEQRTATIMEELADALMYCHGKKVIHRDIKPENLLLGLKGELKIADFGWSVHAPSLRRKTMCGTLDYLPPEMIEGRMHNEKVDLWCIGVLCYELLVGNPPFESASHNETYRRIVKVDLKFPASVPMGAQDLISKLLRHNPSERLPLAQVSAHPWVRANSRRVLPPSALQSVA

For orientation: IC50 means the concentration that gives 50% inhibition. For the compound `CN1C(=O)NC(Cc2c[nH]c3c(Cl)cccc23)C1=O` (stereo unspecified), in the series with Mus musculus, the result was Active. Moreover, the IC50 on Aurora kinase B and on Aurora kinase A was greater than 3000 nM each time.
One may read the inhibition as the percentage by which the read-out fell short of the control. In the case of `Cc1cc(Nc2cc(N3CCOCC3)nc(Nc3ccc(NC(=O)C4CC4)cc3)n2)n[nH]1`, in the series with Mus musculus, the outcome was Active. The IC50 in series [1] is greater than 3000 nM; at Aurora kinase B it was 853 nM; in [4], greater than 3000 nM; at Aurora kinase A it was 430 nM. For the same compound, the inhibition at 24 h, 3 µM in the series with Aurk (Aurora kinase) [2] and with Aurk (Aurora kinase) [3] was less than 50% throughout.
For `Cc1cc(Nc2cc(N3CCCCC3)nc(Nc3ccc(NC(=O)C4CC4)cc3)n2)n[nH]1`, the result with Mus musculus was inactive. The half-maximal inhibitory concentration (IC50) in series [1] is greater than 3000 nM; at Aurora kinase B, 959 nM; in [4], greater than 3000 nM. For the same compound, the inhibition at 24 h, 3 µM in the series with Aurk (Aurora kinase) [2] and in the series with Aurk (Aurora kinase) [3] was less than 50% throughout.
For `Cc1[nH]nc(Nc2nc(Sc3ccc(NC(=O)C4CC4)cc3)nc(N3CCOCC3)n2)c1C`, the 50% inhibitory concentration (IC50) in series [1] and in series [4] was greater than 3000 nM each time. Also, the inhibition in series [5] and in series [6] was less than 50% throughout. Also, the inhibition at 24 h, 3 µM in the series with Aurk (Aurora kinase) [2] and in the series with Aurk (Aurora kinase) [3] was less than 50% each time.
Take `Cc1cc(Nc2nc(Nc3ccc(NC(=O)C4CCCCC4)cc3)nc(N3CCN(C)CC3)n2)n[nH]1`: the IC50 in [1] and in series [4] was greater than 3000 nM each time. The inhibition in series [5] and in [6] was less than 50% each time. The inhibition at 24 h, 3 µM in the series on Aurk (Aurora kinase) [2] and with Aurk (Aurora kinase) [3] was less than 50% in each case.
As to `Cc1cc(Nc2nc(Sc3ccc(NC(=O)C4CCCCC4)cc3)nc(N3CCCCC3)n2)n[nH]1`, the half-inhibitory concentration (IC50) in series [1] and in [4] was greater than 3000 nM each time. For the same compound, the inhibition in series [5] and in [6] was less than 50% each time. The inhibition at 24 h, 3 µM in the series with Aurk (Aurora kinase) [2] and in the series with Aurk (Aurora kinase) [3] was less than 50% throughout.
`Cc1[nH]nc(Nc2cc(N3CCOCC3)nc(Nc3ccc(NC(=O)C4CC4)cc3)n2)c1C`: the IC50 in [1] and in series [4] was greater than 3000 nM in each case. The inhibition in series [5] and in series [6] was less than 50% throughout. Further, the inhibition at 24 h, 3 µM with Aurk (Aurora kinase) [2] and in the series with Aurk (Aurora kinase) [3] was less than 50% each time.
With `Cc1[nH]nc(Nc2cc(N3CCOCC3)nc(Nc3ccc(NC(=O)C4CCCCC4)cc3)n2)c1C`, the IC50 in series [1] and in series [4] was greater than 3000 nM throughout. For the same compound, the inhibition in [5] and in series [6] was less than 50% each time. For the same compound, the inhibition at 24 h, 3 µM with Aurk (Aurora kinase) [2] and in the series on Aurk (Aurora kinase) [3] was less than 50% each time.
For `Cc1[nH]nc(Nc2cc(N3CCCCC3)nc(Sc3ccc(NC(=O)C4CCCCC4)cc3)n2)c1C`, the IC50 in series [1] and in series [4] was greater than 3000 nM each time. The inhibition in [5] and in series [6] was less than 50% in each case. Besides, the inhibition at 24 h, 3 µM in the series on Aurk (Aurora kinase) [2] and with Aurk (Aurora kinase) [3] was less than 50% each time.
Turning to `CCN1CCN(c2cc(Nc3n[nH]c(C)c3C)nc(Sc3ccc(NC(=O)C4CC4)cc3)n2)CC1`, the IC50 in [1] and in series [4] was greater than 3000 nM each time. In addition, the inhibition in series [5] and in series [6] was less than 50% in each case. In addition, the inhibition at 24 h, 3 µM in the series with Aurk (Aurora kinase) [2] and with Aurk (Aurora kinase) [3] was less than 50% throughout.
Consider `Cc1[nH]nc(Nc2nc(Nc3ccc(NC(=O)C4CCCCC4)cc3)nc(N3CCN(C)CC3)n2)c1C`, for which the IC50 in series [1] and in series [4] was greater than 3000 nM each time. For the same compound, the inhibition in series [5] and in series [6] was less than 50% throughout. Also, the inhibition at 24 h, 3 µM in the series on Aurk (Aurora kinase) [2] and in the series on Aurk (Aurora kinase) [3] was less than 50% throughout.
Consider `Cc1[nH]nc(Nc2cc(N3CCCCC3)nc(Nc3ccc(NC(=O)C4CCCCC4)cc3)n2)c1C`, for which the IC50 in series [1] and in series [4] was greater than 3000 nM throughout. Further, the inhibition in series [5] and in series [6] was less than 50% in each case. Besides, the inhibition at 24 h, 3 µM in the series with Aurk (Aurora kinase) [2] and in the series on Aurk (Aurora kinase) [3] was less than 50% in each case.
As for `Cc1[nH]nc(Nc2nc(Sc3ccc(NC(=O)C4CCCCC4)cc3)nc(N3CCCCC3)n2)c1C`, the IC50 in series [1] and in series [4] was greater than 3000 nM each time. The inhibition in [5] and in [6] was less than 50% in each case. Also, the inhibition at 24 h, 3 µM in the series with Aurk (Aurora kinase) [2] and in the series on Aurk (Aurora kinase) [3] was less than 50% in each case.
Turning to `Cc1[nH]nc(Nc2nc(Nc3ccc(NC(=O)C4CC4)cc3)nc(N3CCN(C)CC3)n2)c1C`, the IC50 in [1] and in [4] was greater than 3000 nM each time. Moreover, the inhibition in series [5] and in series [6] was less than 50% each time. For the same compound, the inhibition at 24 h, 3 µM in the series on Aurk (Aurora kinase) [2] and in the series with Aurk (Aurora kinase) [3] was less than 50% each time.
For `Cc1cc(Nc2nc(Nc3ccc(NC(=O)C4CC4)cc3)nc(N3CCN(C)CC3)n2)n[nH]1`, the IC50 in series [1] and in series [4] was greater than 3000 nM each time. In addition, the inhibition in [5] and in series [6] was less than 50% throughout. The inhibition at 24 h, 3 µM with Aurk (Aurora kinase) [2] and with Aurk (Aurora kinase) [3] was less than 50% each time.
Take `Cc1[nH]nc(Nc2nc(Sc3ccc(NC(=O)C4CCCCC4)cc3)nc(N3CCN(C)CC3)n2)c1C`: the IC50 in series [1] and in series [4] was greater than 3000 nM each time. The inhibition in series [5] and in [6] was less than 50% in each case. The inhibition at 24 h, 3 µM with Aurk (Aurora kinase) [2] and in the series on Aurk (Aurora kinase) [3] was less than 50% throughout.
Consider `Cc1[nH]nc(Nc2nc(Sc3ccc(NC(=O)C4CC4)cc3)nc(N3CCN(C)CC3)n2)c1C`, for which the IC50 in series [1] and in series [4] was greater than 3000 nM throughout. In addition, the inhibition in series [5] and in series [6] was less than 50% in each case. Moreover, the inhibition at 24 h, 3 µM with Aurk (Aurora kinase) [2] and with Aurk (Aurora kinase) [3] was less than 50% throughout.
On to `Cc1[nH]nc(Nc2nc(Nc3ccc(NC(=O)C4CCCCC4)cc3)nc(N3CCOCC3)n2)c1C`, for which the IC50 in [1] and in [4] was greater than 3000 nM each time. Further, the inhibition in series [5] and in [6] was less than 50% in each case. The inhibition at 24 h, 3 µM in the series on Aurk (Aurora kinase) [2] and in the series on Aurk (Aurora kinase) [3] was less than 50% throughout.
